Compound activity from PubChem BioAssay.
Most compounds without a hit are left out; they make up all but 3.9% or so of the library.
TAAR1 agonist: agonists of human TAAR1 | AID 624467 | actives 0.99% (n = 360,000) | CHO RD-HGA16 TAAR1, Fluo-8 calcium fluorescence; vehicle wells 0%, saturating PEA agonist 100% | Q96RJ0 | activation, % at 3 µM;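 active = activation above the mean activation of all test compounds in the run plus 3 SD, cut at about 38% in these data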
Target sequence (Q96RJ0 whole entry, looked up): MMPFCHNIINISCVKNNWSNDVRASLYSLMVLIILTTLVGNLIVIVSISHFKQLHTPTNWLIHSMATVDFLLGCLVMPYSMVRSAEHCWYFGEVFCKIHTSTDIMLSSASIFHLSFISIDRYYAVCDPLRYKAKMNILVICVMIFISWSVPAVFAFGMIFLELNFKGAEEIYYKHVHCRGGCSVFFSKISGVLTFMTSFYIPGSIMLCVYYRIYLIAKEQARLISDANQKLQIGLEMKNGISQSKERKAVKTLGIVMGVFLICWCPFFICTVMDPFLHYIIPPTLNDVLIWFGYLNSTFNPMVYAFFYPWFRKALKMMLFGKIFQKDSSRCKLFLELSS
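System: CHO-derived RD-HGA16 cells with stable Gα16 and human TAAR1 / Times: 17-24 h plating, Fluo-8 75 min 37 °C, 30 min RT / Technique: calcium-sensitive Fluo-8 signal, excitation 470-495, emission 515-575 nm / Measure: % activation relative to PEA EC100 response / Benchmarks: DMSO and PEA EC100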
ANO1 activ: activates or potentiates the mouse TMEM16A chloride channel; Q8BHY3; HEK293 TMEM16A/YFP-H148Q/I152L, iodide quench fluorescence; active compounds read low; B-score at 10 µM; actives 0.3% (n = 340,000); AID 623877;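 active = fluorescence-ratio B-score plate-corrected deviation score at least 3 library SD below zero, with starting fluorescence score within 5 deviations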;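 note: channel opened by trigger with iodide after compound preincubation; score built on the fluorescence ratio of max minus min over baseline; more negative score means more quench and so TMEM16A activation or potentiation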
TAAR1 antag: antagonists of human TAAR1 | inhibition, % at 3 µM | actives 1.5% (n = 360,000) | CHO RD-HGA16 TAAR1, Fluo-8 calcium fluorescence, antagonist | Q96RJ0;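 active = inhibition above a per-plate cutoff, the mean inhibition of test compounds on that plate plus 3 SD, cut at about 49% in these data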;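 note: 0% = DMSO plus EC80 beta-PEA response and 100% = DMSO alone without agonist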
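Assay system: CHO-derived RD-HGA16 cells stably expressing human TAAR1 plus Gα16. Timing: 140 s kinetic read after compound, 140 s after agonist. Technique: kinetic Fluo-8 calcium fluorescence measurement. Measure: % inhibition of agonist calcium response.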
CRFBP-R2 agonist: CRF-BP/CRF-R2 complex agonism. HEK293 CRF-R2/CRF-BP, calcium dye fluorescence (FLIPR); percent of saturating CRF peptide response. activation, % at 13.2 µM. actives 0.46% (n = 350,000). AID 588473;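 active = activation of at least 50%, plus an integration ratio under a set limit after plate pattern correction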;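 note: plate controls were neutral control wells without compound for no effect and CRF at EC100 for full effect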
CRFR2-BP antag: blocks CRF-induced signaling of the CRF-BP/CRF-R2 complex. HEK293 CRF-R2/CRF-BP, CRF-induced calcium fluorescence. inhibition, % at 11.8 µM. actives 0.59% (n = 350,000). AID 588475;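 active = inhibition of the ligand-induced calcium signal above about 50% at the single tested concentration, limit read from the data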
TMEM16A inh: mouse TMEM16A channel inhibition, primary screen | Q8BHY3 | HEK293 TMEM16A/YFP iodide influx fluorescence, ionomycin | normalized B-score (activity score, 25-100; higher = stronger inhibition) at 10 µM | actives 1.2% (n = 310,000);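 active = ratio plate-corrected score three or more library SD toward inhibition, starting fluorescence score within five deviations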;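 note: score derived from kinetic fluorescence span divided by baseline fluorescence per well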
* = called active by the depositor; i = inactive; . = not tested or not shown.

SMILES	TAAR1 agonist	ANO1 activ	TAAR1 antag	CRFBP-R2 agonist	CRFR2-BP antag	TMEM16A inh
CC(C(=O)NCCN1CCOCC1)(c1ccccc1)c1ccccc1	0	i	-15	3	81*	i
COc1ccc(/C=N/NS(=O)(=O)c2ccc(C)cc2)cc1OC(=O)c1ccccc1	-1	i	-12	1	-13	i
O=C(NCC1CCCO1)/C(=C\c1ccccc1F)NC(=O)c1ccccc1 (configuration not stated)	3	i	-8	1	4	i
CCCCCNC1=CC(=O)CC(c2ccccc2)C1 (configuration not stated)	1	i	-1	-1	81*	i
COc1cc(C2C3=C(CC(C)(C)CC3=O)Nc3ccccc3N2C(C)=O)cc(OC)c1OC (configuration not stated)	3	i	0	-1	6	i
CN(C[C@H](Cc1ccccc1)N(C[C@H](c1ccccc1)N(CCc1ccccc1)N=O)N=O)N=O	35	i	18	-1	2	i
Cc1ccc(OCCn2cc(C#N)c3ccccc32)cc1	6	i	32	0	10	100*
COc1ccc(CC(=O)NNC(=O)CSc2ccc(C)cc2)cc1	0	-7.1*	-7	-5	-1	i
CC1Sc2ccc(S(=O)(=O)CCC(=O)Nc3ccccn3)cc2NC1=O (configuration not stated)	1	i	-12	2	-8	i
C[C@@H](OC(=O)c1[nH]cnc1C(=O)NCc1ccc(CNC(=O)OC(C)(C)C)cc1)c1ccccc1	19	i	38	-1	10	.
Cc1ccc(NC(=O)c2ccc(Cl)c(S(=O)(=O)N3CCCCCC3)c2)nc1	6	i	29	2	-12	i
COc1ccc(NC(=O)c2cc(-c3ccccc3OC)on2)cc1	7	i	18	0	54*	i
COc1cc(OC)c2ccc(=O)oc2c1C(CCN1CCOCC1)c1ccc2c(c1)OCO2 (configuration not stated)	4	i	-25	-3	76*	.
CCCN1C(=O)/C(=C/c2c(NCCCOCC)nc3c(C)cccn3c2=O)SC1=S	9	i	-4	113*	-173	.
CCC(=O)N(Cc1c(C)nn(-c2ccccc2)c1Cl)c1ccc(Cl)cc1	-2	i	5	-2	68*	i
Cc1cc(C(=O)CN2C(=O)NC(CC(C)C)C2=O)c(C)n1C1CC1 (configuration not stated)	4	i	9	7	-25	.
COCCCNC(=O)C[C@@H]1C[C@@]2(C(=O)OC)CCCCC=C2N(Cc2ccc3c(c2)OCO3)C1=O	5	.	14	.	.	.
Cc1cccc(S(=O)(=O)NNC(=O)Cc2cccn2C)c1	11	i	1	5	-8	25*
c1ccc(Cc2nnc(-c3ccccc3)o2)cc1	8	-6.8*	23	1	23	i
CC(C)(C)OC(=O)NCCCCCc1nnc(SCC(=O)Nc2cccc(Cl)c2)o1	15	i	41	-1	1	100*
O=C(CSc1ccccc1Cl)N1CCC(c2nc3ccccc3s2)CC1	13	i	20	0	4	100*
CC1(C(=O)NS(=O)(=O)c2ccc(Br)cc2)CCN1C(=O)Cc1cccs1 (configuration not stated)	1	.	-27	.	.	.
CSc1ncccc1C(=O)Nc1ccc(F)c(F)c1F	7	i	6	2	31	i
COc1cccc(CNC(=O)C2CCC(=O)N(CC3CCCCC3)C2)c1OC (configuration not stated)	0	i	-12	3	92*	i
O=C(COC(=O)c1ccccc1F)Nc1ccc(S(=O)(=O)N2CCOCC2)cc1	3	i	-9	4	0	.
SMILES	TAAR1 agonist	ANO1 activ	TAAR1 antag	CRFBP-R2 agonist	CRFR2-BP antag	TMEM16A inh
O=C1NC(Cc2ccccc2)c2nc3ccc(Cl)cc3c(=O)n2-c2ncccc21 (configuration not stated)	0	.	3	3	-3	.
Cn1c(=O)c(=O)n(C)c2cc(S(=O)(=O)CCC(=O)Nc3ccc(C(F)(F)F)cc3)ccc21	0	i	-9	-1	2	i
CCn1cnc2sc(C(=O)N3CCN(Cc4ccc5c(c4)OCO5)CC3)c(C)c2c1=O	0	.	3	.	.	25*
Cc1noc(C)c1C(=O)NNc1ccc(C(C)C)cc1	1	i	-36	0	-6	i
COC(=O)[C@@]12CCCCN1[C@H](c1ccc(SC3CCCCC3)cc1)[C@@H]1C(=O)N(C)C(=O)[C@@H]12	4	-7.9*	5	-1	-9	i
CC1CCCN(S(=O)(=O)c2cc(C(=O)NCCc3ccc(S(N)(=O)=O)cc3)ccc2Cl)C1 (configuration not stated)	16	i	50*	0	-2	.
CCCc1c(-c2ccccc2F)ncn1CCc1ccccc1OC	17	.	38	.	.	.
COCCNC(=O)COc1ccc(Br)cc1Cl	.	i	.	30	-18	100*
COc1ccccc1NC(=O)Nc1ccc(CC#N)cc1	4	i	18	-2	-13	i
CC(C)(C)NC(=O)NC(=O)CN1CCN(c2ncc(C(F)(F)F)cc2Cl)CC1	3	i	25	8	-6	25*
CC(C)Oc1ccc(Cl)cc1Nc1nc(NCCO)nc(N2CCCC2)n1	15	i	42	2	0	i
CCOCCn1c(SCC(=O)OCc2ccccc2)nc2c1c(=O)[nH]c(=O)n2C	2	i	-11	56*	-44	i
Cc1csc(NC(=O)C2=NN(c3ccccc3)C(=O)CC2)n1	9	i	7	0	-7	i
CC1CCCN(C(=O)CNC(=O)c2ccco2)C1 (configuration not stated)	3	i	-10	4	6	i
C/C(=N\Nc1ccc([N+](=O)[O-])cc1)c1ccc(O)cc1	19	i	55*	37	-124	i
Cc1ccc(S(=O)(=O)N2c3ccccc3CC2C)cc1 (configuration not stated)	-3	i	-12	3	30	i
O=C(Oc1ccc2cc(Br)ccc2c1)N1CCCCCC1	.	.	.	.	.	100*
COc1ccc(NC(=O)Nc2ccc3c(c2)N(C)C(=O)CS3)cc1OC	2	i	17	-1	13	i
Cc1ccc(-n2cc(C(=O)c3cc(Cl)ccc3O)cc(C#N)c2=O)cc1	5	i	18	12	26	25*
